Assay results: ChEMBL document CHEMBL1275329, “Fruitful adrenergic α(2C)-agonism/α(2A)-antagonism combination to prevent and contrast morphine tolerance and dependence” (J Med Chem, 2010)
Active and inactive are the calls of the source. The rule behind the calls is not given here.

Tests used:
[1] = target: T1, Alpha-2C adrenergic receptor (Homo sapiens) (UniProt P18825); assay: Agonist activity at human Alpha-2C adrenoceptor expressed in CHO cells assessed as induction of extracellular acidification by microphysiometry relative to (-)noradrenaline; type: functional, cell-based
T1 sequence (whole entry): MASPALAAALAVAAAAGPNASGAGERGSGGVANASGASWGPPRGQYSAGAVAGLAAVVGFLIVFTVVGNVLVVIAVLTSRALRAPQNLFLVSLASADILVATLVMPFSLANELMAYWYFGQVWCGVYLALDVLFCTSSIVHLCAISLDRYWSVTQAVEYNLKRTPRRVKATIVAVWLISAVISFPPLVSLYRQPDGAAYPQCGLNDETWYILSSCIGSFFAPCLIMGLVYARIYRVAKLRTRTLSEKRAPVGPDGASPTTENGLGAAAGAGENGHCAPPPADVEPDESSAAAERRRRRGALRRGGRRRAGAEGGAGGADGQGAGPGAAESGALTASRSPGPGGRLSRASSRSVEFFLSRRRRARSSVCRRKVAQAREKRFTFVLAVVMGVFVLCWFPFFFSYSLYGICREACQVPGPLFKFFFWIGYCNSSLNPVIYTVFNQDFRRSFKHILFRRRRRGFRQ
In short: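 Cytosensor microphysiometry on CHO cells stably expressing one human α2-AR subtype, seeded at 3 × 10⁵ cells/cup and grown 24 h at 37 °C. Cells were perfused with bicarbonate-free DMEM and exposed to agonist for 4 min, with 30 min washes between exposures. The read-out is the change in acidification rate: peak after agonist minus the mean of three prior readings. […] Mean ± SEM, 3–6 experiments.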

[2] = target: T2, Alpha-2A adrenergic receptor (Homo sapiens) (UniProt P08913); assay: Antagonist activity at human alpha2A adrenoceptor expressed in CHO cells assessed as effect on agonist-induced extracellular acidification by microphysiometry; type: functional, cell-based
T2 sequence (whole entry): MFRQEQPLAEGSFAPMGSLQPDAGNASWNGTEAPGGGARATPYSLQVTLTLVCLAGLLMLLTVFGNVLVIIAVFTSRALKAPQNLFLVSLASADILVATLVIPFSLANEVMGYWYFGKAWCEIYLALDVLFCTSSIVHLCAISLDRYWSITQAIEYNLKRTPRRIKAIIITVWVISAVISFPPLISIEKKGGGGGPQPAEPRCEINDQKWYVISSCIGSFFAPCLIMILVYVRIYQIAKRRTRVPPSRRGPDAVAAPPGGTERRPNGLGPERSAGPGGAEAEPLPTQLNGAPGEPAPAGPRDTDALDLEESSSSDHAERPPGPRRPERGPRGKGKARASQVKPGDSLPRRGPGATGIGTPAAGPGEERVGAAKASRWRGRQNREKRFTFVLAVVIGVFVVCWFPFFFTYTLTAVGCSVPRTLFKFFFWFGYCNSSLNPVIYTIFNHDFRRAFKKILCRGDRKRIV
In short: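 CHO cells stably expressing one human α2-AR subtype were run on the Cytosensor microphysiometer with bicarbonate-free DMEM perfusion. […] Kb = M/(concentration ratio − 1), where the ratio is EC50 with antagonist over EC50 without. Reported as pKb, mean ± SEM of 3–6 experiments.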

Mus musculus [3] = assay: Reduction in morphine tolerance acquisition in CD1 mouse assessed as morphine analgesic effect incidence at 0.05 mg/kg, ip bid administered 15 mins before last morphine dosing by radiant heat tail flick test; type: functional, organism-based; design: dose 0.05 mg/kg
Mus musculus [4] = assay: Reduction in morphine dependence expression in CD1 mouse assessed as decrease in expression of naloxone-precipitated withdrawal syndrome at 0.05 mg/kg, ip bid administered 15 mins before last morphine dosing […]; type: functional, organism-based; design: dose 0.05 mg/kg
In short: (§1)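 In male CD-1 mice, morphine 10 mg/kg sc was given twice daily at 12 h intervals for 6 days, with test agent 0.05 mg/kg ip 15 min before each morphine dose. Jumping was counted, and somatic signs were scored as the sum of rearing, forepaw tremor and teeth chatter. Blind observers; mean ± SEM.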

Mus musculus [5] = assay: Reduction in morphine dependence expression in CD1 mouse assessed as decrease in frequency of jumping at 0.05 mg/kg, ip bid administered 15 mins before last morphine dosing […]; type: functional; design: scale not given: the % may be the effect or the level left; details: route intraperitoneal; in short: as §1
Mus musculus [6] = assay: Reduction in morphine tolerance acquisition in CD1 mouse assessed as morphine analgesic effect incidence at 0.05 mg/kg, ip administered as single dose 15 mins before last morphine dosing on test day post morphine challenge by radiant heat tail flick test; type: functional; design: scale not given: the % may be the effect or the level left; details: route intraperitoneal
In short: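 Tolerance was induced in male CD-1 mice with morphine 10 mg/kg sc twice daily at 12 h intervals for 5 days. On day 5, test agent 0.05 mg/kg ip was given once, 15 min before the last morphine injection. Tail-flick antinociception was read 30 min after that injection and expressed as %MPE, with day 1 vs day 5 compared.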

Mus musculus [7] = assay: Reduction in morphine dependence expression in CD1 mouse assessed as decrease in somatic signs at 0.05 mg/kg, ip bid administered 15 mins before last morphine dosing […]; type: functional; design: scale not given: the % may be the effect or the level left; details: route intraperitoneal; in short: as §1
[8] = target: T3, Alpha-2B adrenergic receptor (Homo sapiens) (UniProt P18089); details: CHO
T3 sequence (whole entry): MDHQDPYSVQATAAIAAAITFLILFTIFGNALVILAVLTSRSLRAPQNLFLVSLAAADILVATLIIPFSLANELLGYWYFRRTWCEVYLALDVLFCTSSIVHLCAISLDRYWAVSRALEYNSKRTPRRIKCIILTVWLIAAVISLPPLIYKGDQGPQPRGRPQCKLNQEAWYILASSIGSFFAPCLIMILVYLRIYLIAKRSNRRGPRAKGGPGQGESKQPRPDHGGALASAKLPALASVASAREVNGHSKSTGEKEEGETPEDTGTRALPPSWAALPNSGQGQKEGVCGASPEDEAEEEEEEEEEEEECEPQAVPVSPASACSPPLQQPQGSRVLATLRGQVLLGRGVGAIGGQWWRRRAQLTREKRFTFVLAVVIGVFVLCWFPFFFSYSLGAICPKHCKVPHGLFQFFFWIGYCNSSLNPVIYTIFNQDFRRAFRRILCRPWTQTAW

Q: For `C=CCc1ccccc1OC(C)C1=NCCN1` (racemic) [ALLYPHENYLINE], which Intrinsic activity [1] is on record?
A: 0.9

Q: What about the pKb [2] of the same compound?
A: 7.4

Q: What about the Activity (Mus musculus [3]) of the same compound?
A: Active

Q: And the Activity (Mus musculus [4])?
A: Active

Q: What about the Activity (Mus musculus [5]) of the same compound?
A: 80%

Q: And the Activity (Mus musculus [6])?
A: 22%

Q: And the Activity (Mus musculus [7])?
A: 40%

Q: What about the pEC50 [8] of the same compound?
A: inactive
